Measured values taken from ChEMBL document CHEMBL4765427, “A low toxic CRM1 degrader: Synthesis and anti-proliferation on MGC803 and HGC27” (Eur J Med Chem, 2020).
Active and inactive are the calls of the source. The calls are words filed in the database; no cut-off is given here.

Key:
MGC-803 = test: Antiproliferative activity against human MGC-803 cells by MTT assay; format: functional, cell-based
Method in brief: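 They were seeded at 5×10⁴/well and cultured overnight, then exposed to compound for 24 h. MTT (5 mg/mL solution) was added for 4 h at 37 °C, formazan was dissolved in DMSO, and absorbance was read at 490 nm. Each experiment was run three times.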

[1] = molecular target: Exportin-1 (Homo sapiens) (UniProt O14980); test: Induction of CRM1 degradation in human HGC-27 cells assessed as reduction in CRM1 expression measured after 24 hrs by Western blot analysis; format: cell-based; settings: dose 1.25-10 µM
Sequence of Exportin-1 (Homo sapiens) (O14980 whole entry): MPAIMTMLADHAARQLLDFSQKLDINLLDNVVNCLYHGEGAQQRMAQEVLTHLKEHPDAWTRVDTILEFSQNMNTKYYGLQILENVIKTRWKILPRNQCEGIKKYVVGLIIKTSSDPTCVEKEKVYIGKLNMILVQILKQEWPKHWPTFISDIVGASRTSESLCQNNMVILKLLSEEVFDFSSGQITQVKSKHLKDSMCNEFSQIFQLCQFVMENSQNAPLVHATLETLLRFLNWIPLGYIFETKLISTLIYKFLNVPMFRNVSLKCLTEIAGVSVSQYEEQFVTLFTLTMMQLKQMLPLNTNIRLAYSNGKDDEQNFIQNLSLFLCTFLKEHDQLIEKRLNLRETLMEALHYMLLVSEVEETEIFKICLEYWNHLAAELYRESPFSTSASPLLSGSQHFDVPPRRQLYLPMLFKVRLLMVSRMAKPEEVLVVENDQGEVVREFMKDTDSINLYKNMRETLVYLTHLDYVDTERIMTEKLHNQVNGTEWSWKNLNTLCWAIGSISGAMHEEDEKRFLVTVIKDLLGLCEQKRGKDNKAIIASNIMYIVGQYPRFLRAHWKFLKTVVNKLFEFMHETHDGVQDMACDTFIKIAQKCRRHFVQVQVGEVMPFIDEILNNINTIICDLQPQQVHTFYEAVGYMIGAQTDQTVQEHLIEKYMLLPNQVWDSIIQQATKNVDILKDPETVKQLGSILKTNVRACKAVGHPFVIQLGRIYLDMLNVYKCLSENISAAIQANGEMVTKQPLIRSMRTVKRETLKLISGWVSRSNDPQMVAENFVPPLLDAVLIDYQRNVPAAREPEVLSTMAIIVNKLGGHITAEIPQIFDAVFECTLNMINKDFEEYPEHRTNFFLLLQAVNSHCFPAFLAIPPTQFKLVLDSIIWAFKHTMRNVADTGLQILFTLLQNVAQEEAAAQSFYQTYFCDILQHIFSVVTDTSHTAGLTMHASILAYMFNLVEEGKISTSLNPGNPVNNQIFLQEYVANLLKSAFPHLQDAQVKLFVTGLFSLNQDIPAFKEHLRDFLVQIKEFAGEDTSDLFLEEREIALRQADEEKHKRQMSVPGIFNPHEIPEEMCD

[2] = molecular target: Exportin-1 (Homo sapiens) (UniProt O14980); test: Induction of CRM1 degradation in human MGC-803 cells assessed as reduction in CRM1 expression measured after 24 hrs by Western blot analysis; format: cell-based
[3] = molecular target: Exportin-1 (Homo sapiens) (UniProt O14980); test: Induction of CRM1 degradation in human MGC-803 cells assessed as reduction in CRM1 expression at 5 uM measured after 24 hrs in presence of proteasome inhibitor MG132 by Western blot analysis; format: cell-based
Method in brief: (§1)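 MGC803 and HGC27 cells were exposed to 5 μM compound for 24 h with or without 0.05 μM MG132. CRM1 protein was measured by Western blot on RIPA lysates, with BCA normalization, SDS-PAGE/PVDF transfer and ECL detection.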

[4] = molecular target: Exportin-1 (Homo sapiens) (UniProt O14980); test: Induction of CRM1 degradation in human HGC-27 cells assessed as reduction in CRM1 expression at 5 uM measured after 24 hrs in presence of proteasome inhibitor MG132 by Western blot analysis; format: cell-based; method in brief: as §1
[5] = molecular target: Cellular tumor antigen p53 (Homo sapiens) (UniProt P04637); test: Induction of p53 cytoplasmic translocation in human MGC-803 cells assessed as increase in p53 bound BCL-XL expression at 10 uM measured after 6 hrs in presence of proteasome inhibitor MG132 by DAPI staining based immunofluorescence assay; settings: filed as modulator
Sequence of Cellular tumor antigen p53 (Homo sapiens) (P04637 whole entry, looked up): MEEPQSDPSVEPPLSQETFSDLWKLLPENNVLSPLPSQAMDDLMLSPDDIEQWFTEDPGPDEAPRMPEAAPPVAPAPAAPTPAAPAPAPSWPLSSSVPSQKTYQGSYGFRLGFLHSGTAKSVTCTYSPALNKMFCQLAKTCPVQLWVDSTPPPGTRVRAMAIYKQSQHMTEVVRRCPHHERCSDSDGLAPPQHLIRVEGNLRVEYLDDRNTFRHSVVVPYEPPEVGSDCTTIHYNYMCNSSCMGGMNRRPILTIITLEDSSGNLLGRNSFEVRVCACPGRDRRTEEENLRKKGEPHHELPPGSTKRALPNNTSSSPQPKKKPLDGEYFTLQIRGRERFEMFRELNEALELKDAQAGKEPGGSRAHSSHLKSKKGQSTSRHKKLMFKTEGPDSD

[6] = molecular target: Exportin-1 (Homo sapiens) (UniProt O14980); test: Induction of CRM1 degradation in human HGC-27 cells assessed as reduction in CRM1 expression at 5 uM measured after 24 hrs by Western blot analysis; format: cell-based; method in brief: as §1
[7] = molecular target: Cellular tumor antigen p53 (Homo sapiens) (UniProt P04637); test: Induction of p53 cytoplasmic translocation in human MGC-803 cells at 5 uM measured after 24 hrs in presence of proteasome inhibitor MG132 by immunoprecipitation method; format: cell-based; settings: filed as modulator, dose 10.0 µM, in the assay text read “at 10 uM” for “at 5 uM”
Method in brief: (§2)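 Cells pretreated with 0.05 μM MG132 for 1 h, then exposed to compound for 24 h. Proteins co-precipitated with anti-p53 antibody and detected by immunoblot.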

[8] = molecular target: Cellular tumor antigen p53 (Homo sapiens) (UniProt P04637); test: Induction of p53 cytoplasmic translocation in human MGC-803 cells assessed as increase in p53 bound BCL2 expression at 5 uM measured after 24 hrs in presence of proteasome inhibitor MG132 by immunoprecipitation method; format: cell-based; settings: filed as modulator, dose 10.0 µM, in the assay text read “at 10 uM” for “at 5 uM”; method in brief: as §2
[9] = molecular target: Exportin-1 (Homo sapiens) (UniProt O14980); test: Induction of CRM1 degradation in human MGC-803 cells assessed as increase in Ranbp1 accumulation in nucleus at 10 uM measured after 6 hrs by DAPI staining based immunofluorescence assay; format: cell-based
Method in brief: (§3)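 MGC803 cells were exposed to 10 μM compound for 0 or 6 h. They were fixed in 4% paraformaldehyde for 30 min, permeabilized with 0.1% Triton X-100 for 10 min and blocked with 10% goat serum for 30 min. Staining used anti-Ranbp1 or anti-p53 (green) with DAPI nuclei, and nuclear localization was imaged by confocal microscopy.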

[10] = molecular target: Exportin-1 (Homo sapiens) (UniProt O14980); test: Induction of CRM1 degradation in human MGC-803 cells assessed as reduction in CRM1 expression at 5 uM measured after 24 hrs by Western blot analysis; format: cell-based; method in brief: as §1
[11] = molecular target: Cellular tumor antigen p53 (Homo sapiens) (UniProt P04637); test: Induction of p53 cytoplasmic translocation in human MGC-803 cells assessed as increase in p53 bound BCL-XL expression at 5 uM measured after 24 hrs in presence of proteasome inhibitor MG132 by immunoprecipitation method; format: cell-based; settings: filed as modulator, dose 10.0 µM, in the assay text read “at 10 uM” for “at 5 uM”; method in brief: as §2
[12] = molecular target: Exportin-1 (Homo sapiens) (UniProt O14980); test: Induction of CRM1 degradation in human MGC-803 cells assessed as increase in p53 accumulation in nucleus at 10 uM measured after 6 hrs by DAPI staining based immunofluorescence assay; format: cell-based; method in brief: as §3
[13] = molecular target: Cellular tumor antigen p53 (Homo sapiens) (UniProt P04637); test: Induction of p53 cytoplasmic translocation in human MGC-803 cells assessed as increase in p53 bound BCL2 expression at 10 uM measured after 6 hrs in presence of proteasome inhibitor MG132 by DAPI staining based immunofluorescence assay; settings: filed as modulator
[14] = molecular target: Exportin-1 (Homo sapiens) (UniProt O14980); test: Induction of CRM1 degradation in human HGC-27 cells assessed as reduction in CRM1 expression at 5 uM measured after 24 hrs in presence of proteasome inhibitor bortezomib by Western blot analysis; format: cell-based
[15] = molecular target: Exportin-1 (Homo sapiens) (UniProt O14980); test: Induction of CRM1 degradation in human MGC-803 cells assessed as reduction in CRM1 expression at 5 uM measured after 24 hrs in presence of proteasome inhibitor bortezomib by Western blot analysis; format: cell-based
[16] = molecular target: Cellular tumor antigen p53 (Homo sapiens) (UniProt P04637); test: Induction of p53 cytoplasmic translocation in human MGC-803 cells at 5 uM measured after 6 hrs in presence of proteasome inhibitor MG132 by DAPI staining based immunofluorescence assay; format: cell-based; settings: filed as modulator, dose 10.0 µM, in the assay text read “at 10 uM” for “at 5 uM”
Method in brief: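 Cells pretreated ±0.05 μM MG132 for 1 h, then compound for 6 h. Fixed in 4% paraformaldehyde for 30 min, permeabilized with 0.1% Triton X-100 for 10 min, blocked with 10% normal goat serum for 30 min. Stained with p53 antibody (green) and DAPI nuclei, imaged by confocal microscopy.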

Structure (SMILES)	IC50 (MGC-803) [µM]	Activity [1]	Activity [2]	Activity [3]	Activity [4]	Activity [5]	Activity [6]	Activity [7]	Activity [8]	Activity [9]	Activity [10]	Activity [11]	Activity [12]	Activity [13]	Activity [14]	Activity [15]	Activity [16]
O=c1[nH]cc(F)c(=O)[nH]1 [FLUOROURACIL]	24.8	–	–	–	–	–	–	–	–	–	–	–	–	–	–	–	–
O=C1C=CC[C@H](COc2ccc3c(c2)OCO3)O1	12	–	–	–	–	–	–	–	–	–	–	–	–	–	–	–	–
Cc1ccc(C(C)C)c(OC[C@H]2CC=CC(=O)O2)c1	–	Dose-dependent effect	Dose-dependent effect	inactive	inactive	Active	Active	Active	Active	Active	Active	Active	Active	Active	inactive	inactive	Active
